The list is not random: actives were taken first. Their share in the collection is about 1.1%.
TNAP act hi DEA: TNAP (human) activation, high acceptor | P05186 | purified TNAP, CDP-star luminescence, 1 M DEA, 30 min; active compounds read high; 0 = EDTA background, 1 = DMSO-only activity | activation factor at 20 µM | 200,000 tested, under 10 active | AID 1136;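 active = activation factor at least 2 at 20 µM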
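Measured by: Luminescent substrate turnover signal | Test system: Human TNAP | Input: TNAP 1/800 final | Dosing: 20 µM single point | Schedule: 30 min, room temperature | Controls: EDTA wells as negative control, DMSO wells as positive control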
S1P3 antagonist: S1P3 (human) receptor antagonism; hit rate 0.27% among 170,000; CHO S1P3 NFAT-BLA reporter, FRET fluorescence, antagonist mode; AID 485; Q99500; inhibition, % at 4.98 µM;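 active = inhibition above the plate cutoff, the mean inhibition of test wells on that plate plus 3 SD, cut at about 28% in these data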;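 also: cells challenged with S1P at its EC80 of 0.8 µM; blue over green emission ratio from cleaved BLA substrate after 4 h stimulation; 0% = S1P-stimulated wells and 100% = unstimulated DMSO-only wells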
TNAP inh hi DEA: inhibitors of human TNAP at high phosphate acceptor concentration; purified TNAP, CDP-star luminescence, 1 M DEA; P05186; inhibition, % at 20 µM; hit rate 0.03% among 200,000;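 active = over 50% inhibition of tissue-nonspecific alkaline phosphatase at 20 µM in the single-dose screen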;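 also: plate controls were DMSO wells for no effect and EDTA-quenched wells as full inhibition for full effect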
S1P4 ag: agonists of human S1P4 receptor. O95977. S1P4-expressing cell line, agonist reporter assay. activation, % at 4.98 µM. AID 1509. hit rate 0.35% among 220,000; in the data active = activation above about 11%;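 also: 0% = DMSO vehicle and 100% = reference agonist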
S1P4 antagonist: antagonists of human S1P4 receptor. inhibition, % at 4.98 µM. hit rate 0.26% among 220,000. O95977. S1P4-expressing cells, antagonist mode, reporter read-out; in the data active = inhibition above about 29%;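 also: 0% = wells stimulated with agonist and 100% = vehicle wells without agonist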
TNAP inh noacc: inhibitors of human TNAP without phosphate acceptor. AID 1012. inhibition, % at 20 µM. hit rate 0.26% among 200,000. purified TNAP, CDP-star luminescence, 30 min. P05186;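 active = tissue-nonspecific alkaline phosphatase inhibition above about 50% at 20 µM in the single-dose screen, limit read from the data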;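 also: 0% = DMSO negative control and 100% = EDTA positive control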
S1P4 antag cf: confirmation of human S1P4 receptor antagonists. inhibition, % at 4.98 µM. hit rate 71% among 520. S1P4-expressing cell line, antagonist mode, reporter read-out. shares compounds with S1P4 antagonist; in the data active = inhibition above about 30%
S1P1 antag: blocks human S1P1, counter-screen for S1P4 antagonists | shares compounds with S1P4 antagonist | cell-based S1P1 antagonist counterscreen, inhibition | inhibition, % at 4.98 µM | hit rate 37% among 520 | AID 1564; in the data active = inhibition above about 40%;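 also: receptor stimulated with S1P near its EC80; 0% = agonist stimulated wells and 100% = vehicle only wells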
Target sequence (P21453 whole entry, looked up): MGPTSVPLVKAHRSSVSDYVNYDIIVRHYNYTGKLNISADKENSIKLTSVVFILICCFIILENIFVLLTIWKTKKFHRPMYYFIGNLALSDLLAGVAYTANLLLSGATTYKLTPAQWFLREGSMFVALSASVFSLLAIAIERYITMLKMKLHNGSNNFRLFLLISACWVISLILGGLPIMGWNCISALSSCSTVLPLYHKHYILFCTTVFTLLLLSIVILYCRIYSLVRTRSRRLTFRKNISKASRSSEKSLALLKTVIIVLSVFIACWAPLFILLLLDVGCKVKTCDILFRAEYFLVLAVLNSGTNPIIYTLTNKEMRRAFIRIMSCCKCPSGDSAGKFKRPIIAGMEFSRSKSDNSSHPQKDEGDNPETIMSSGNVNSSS
Starred values were filed as active, the others as inactive; x = no result shown.

SMILES	TNAP act hi DEA	S1P3 antagonist	TNAP inh hi DEA	S1P4 ag	S1P4 antagonist	TNAP inh noacc	S1P4 antag cf	S1P1 antag
Cc1[nH]n2c(=O)cc(C(C)(C)C)nc2c1-c1ccccc1	1	-7	1	1	34*	1	1	12
COc1cc(CNCCCN2CCOCC2)cc(Br)c1OCc1ccc(Cl)cc1	1	4	-1	2	30*	-10	52*	39
Cc1ccccc1NC(=O)c1ccc(N/N=C/c2ccccc2O)c([N+](=O)[O-])c1	0.7	x	25	-1	5	12	x	x
Cc1cc(C)c([N+](=O)[O-])cc1NCC(=O)N1CCN(c2ccccc2)CC1	1	7	-1	-1	38*	-4	-5	-9
O=C(N/N=C/c1cccc2cccnc12)c1ccccc1O	x	-14	x	-2	32*	x	101*	79*
COCCNC(=O)C(c1ccncc1)N(C(=O)c1sc(C)nc1C)c1cccc(C)c1 (configuration not stated)	1	11	-4	0	12	-8	x	x
COc1ccc(C(=O)C(CN2CCOCC2)c2ccccc2)cc1 (configuration not stated)	1.1	x	-6	-3	45*	-17	31*	19
CS(=O)(=O)c1ncc(Cl)c(C(=O)Nc2ccc3ccccc3c2)n1	1.1	0	-5	-3	41*	-10	119*	54*
NS(=O)(=O)c1ccc(O)c(NC(=O)c2ccc([N+](=O)[O-])cc2)c1	0.9	-1	11	2	-7	8	x	x
CCN(CC)C(=O)CN(C#N)c1nc(Cl)nc(N(C)C)n1	1.1	-16	-8	-2	42*	-9	50*	39
CCOC(=O)COc1ccc(C(=O)Nc2cccc(Cl)c2C)cc1	1	-1	-1	1	33*	-6	1	-3
CC(C)CC(c1nnnn1CCc1ccccc1)N1CCN(C(=O)c2ccco2)CC1 (configuration not stated)	1	-5	-4	0	-2	-10	x	x
CCN(CC)C(=O)Cn1cc(SCC(=O)NCc2ccco2)c2ccccc21	1	-10	-3	2	-20	-9	x	x
Cc1ccc2oc(=O)n(CCCOc3ccccc3)c2c1	1	40	-3	0	34*	-7	11	11
CNC1=C([N+](=O)[O-])CC([N+](=O)[O-])=C(N2CCNCC2)N1C	1	-23	0	0	35*	-3	-1	2
O=C1Cc2cc(CCN3CCN(c4nsc5ccccc45)CC3)c(Cl)cc2N1	1	-5	-3	2	-5	-7	x	x
CNC(=O)NC(=O)C(C)OC(=O)c1c2c(nc3ccccc13)/C(=C/c1cccs1)CC2 (configuration not stated)	0.9	19	9	1	10	4	x	x
CC(C)CCNC(=S)NC1CCCC1	1	x	1	2	-7	-1	x	x
Cc1ccc([N+](=O)[O-])c2c1C(N1CC(C)OC(C)C1)C(C)(C)O2 (configuration not stated)	1	-22	0	-1	-14	-9	x	x
Cc1ccc(NC(=S)N(N)CCO)cc1	1	-12	-5	3	3	-9	x	x
FC(F)(F)c1cccc(NC(=S)NNC(=S)Nc2cccc(C(F)(F)F)c2)c1	x	2	x	1	-11	x	x	x
Nc1nc2c(c(=O)[nH]1)C(c1cccc3ccccc13)C1=C(N2)c2ccccc2C1=O (configuration not stated)	0.9	-12	6	1	-16	5	x	x
OC(COc1ccc(CNCCc2ccc(C(F)(F)F)cc2)cc1)CN1CCCCC1 (configuration not stated)	1	-26	1	-2	30*	0	41*	28
Nc1ccc(C2CCCc3nonc32)c2nonc12 (configuration not stated)	1	9	1	-1	43*	-4	8	28
Cc1ccc(C(=O)NCCN2C3=NC[C@H](C(C)C)N3C[C@H]2Cc2ccc(O)cc2)cc1Br	1.1	-6	-8	0	2	-3	x	x
SMILES	TNAP act hi DEA	S1P3 antagonist	TNAP inh hi DEA	S1P4 ag	S1P4 antagonist	TNAP inh noacc	S1P4 antag cf	S1P1 antag
O=C(CC(SCCO)c1ccc2c(c1)OCO2)c1cccs1 (configuration not stated)	1.1	-11	-5	-1	36*	22	28	-21
Cc1nn(CC(=O)O)c(C)c1N	x	14	x	4	0	x	x	x
Cc1ccc(-c2csc(NC(=O)C3CCN(S(=O)(=O)c4cccs4)CC3)n2)cc1	1.1	2	-8	-1	59*	-17	5	14
O=C(/C=C/c1ccccc1)CC(O)(c1ccccc1)C(F)(F)F (configuration not stated)	1	x	0	-2	47*	-18	106*	41*
O=C(Nc1nnc(SCc2ccc(F)cc2)s1)c1ccccn1	1	14	-1	0	31*	-116	101*	73*
Cc1ccc(OC(C)C(=O)N=Nc2c(O)[nH]c3ccc([N+](=O)[O-])cc23)cc1 (configuration not stated)	0.9	-5	6	0	-13	-24	x	x
COc1ccc(OC)c(NC=C2C(=O)OC3(CCCCC3)OC2=O)c1	1.1	-16	-5	4	32*	-2	-19	-3
COc1cc(NC(C(=O)Nc2cccc(C(C)=O)c2)c2ccccc2)cc(OC)c1OC (configuration not stated)	1	-13	2	0	-16	-22	x	x
COc1cc(NC(=O)c2cc(CC(C)C)on2)c(OC)cc1Cl	1	-6	-1	1	33*	-21	23	12
Nc1nc(SCC(=O)NCc2ccccc2)n[nH]1	1	-16	-3	-2	7	-5	x	x
COc1cc(/C=C2\SC(c3ccc(C)cc3)=NC2=O)ccc1O	0.6	x	40	2	-16	36	x	x
CN=c1scc(C)n1/N=C/c1ccc(O)cc1	1	4	-2	1	-5	-4	x	x
Cn1cc([N+](=O)[O-])c(C(=O)Nc2cc(Oc3ccccc3)cc([N+](=O)[O-])c2)n1	1	-11	2	0	37*	9	111*	-3
O=C(/C=C/c1ccccc1)CC(O)(c1ccccc1)C(F)(F)C(F)F (configuration not stated)	1	x	-3	-3	58*	-20	106*	33
COc1cc(NC(=O)Nc2ccc3c(c2)OCO3)cc(OC)c1OC	1	-3	-3	1	-10	-8	x	x
Cc1[nH][nH]c(=O)c1C(c1ccccc1[N+](=O)[O-])C(C#N)C#N (configuration not stated)	0.9	-15	8	1	2	-1	x	x
O=C(NCc1ccco1)C(=S)N1CCCC1	1.1	-16	-6	0	5	-16	x	x
Cc1ccc(NC(=O)C(OC(=O)c2ccc(NC(N)=O)cc2)c2ccccc2)cc1Cl (configuration not stated)	1	-5	-3	4	-17	-5	x	x
